Data as given in ChEMBL document CHEMBL3259548, “Design, synthesis and biological evaluation of novel isoniazid derivatives with potent antitubercular activity” (Eur J Med Chem, 2014).
Converted amounts (≈) assume the structure as drawn.

How the values were obtained:
[1] = tested on: Mycobacterium tuberculosis; assay: Antitubercular activity against Mycobacterium tuberculosis H37Rv ATCC 27294 by BACTEC 960 assay; format: functional
[2] = tested on: Vero; assay: Cytotoxicity against african green monkey Vero cells after 48 hrs by MTT assay; format: cell-based; conditions: Chlorocebus sabaeus
[3] = Octanol-water partition co-efficient, log P of the compound by shake-flask method; format: physicochemical
[4] = Selectivity index, ratio of IC50 for african green monkey Vero cells to MIC for Mycobacterium tuberculosis H37Rv ATCC 27294; format: toxicity, cell-based; conditions: read-out: Selectivity Index
How it was run: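 Vero cells were seeded at ~4×10^5 cells/mL and grown 48 h at 37 °C in 5% CO2. […] MTT 0.5 mg/mL was added for 2 h and formazan dissolved in DMSO, with absorbance read at 570 nm to give IC50. SI = IC50 / H37Rv MIC (IC99).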

Compound	MIC [1]	other results
CCN(CC)Cc1cccc(/C(C)=N\NC(=O)c2ccncc2)c1O	3.93 µM (≈ 1.34 µg/mL)	–
O=C(NNC(=O)C(O)C(OC1OC(CO)C(O)C(O)C1O)C(O)CO)c1ccncc1 (configuration not stated)	0.346 µM (≈ 0.155 µg/mL)	–
CCn1cc(C(=O)O)c(=O)c2cc(F)c(N3CCN(Cc4cccc(/C(C)=N/NC(=O)c5ccncc5)c4O)C(C)C3)c(F)c21 (configuration not stated)	0.9 µM (≈ 0.557 µg/mL)	–
CC(C)CCOc1ccc(/C=N/NC(=O)c2ccncc2)cc1	0.161 µM (≈ 0.0501 µg/mL)	–
CCCCN(CCCC)Cc1cccc(/C(C)=N/NC(=O)c2ccncc2)c1O	4.43 µM (≈ 1.76 µg/mL)	–
NNC(=O)c1ccnc([N+](=O)[O-])c1	371 µM (≈ 67.6 µg/mL)	–
CC(=O)C/C(C)=N/NC(=O)c1ccncc1	3.65 µM (≈ 0.8 µg/mL)	–
CCCCCCCCC(=O)NNC(=O)c1ccncc1	0.09 µM (≈ 0.025 µg/mL)	–
CCN(CC)c1ccc(/C=N/NC(=O)c2ccncc2)cc1	2.02 µM (≈ 0.6 µg/mL)	–
C/C(=N\NC(=O)c1ccncc1)c1cccc(CN2CCN(c3cc4c(cc3F)c(=O)c(C(=O)O)cn4C3CC3)CC2)c1O	1.26 µM (≈ 0.754 µg/mL)	–
CCCc1cc(C(=O)NN)ccn1	55.2 µM (≈ 9.89 µg/mL)	–
C/C(=N\NC(=O)c1ccncc1)c1cccc(CN2CCN(C)CC2)c1O	3.36 µM (≈ 1.23 µg/mL)	–
CC(C)=NNC(=O)c1ccncc1	0.113 µM (≈ 0.02 µg/mL)	–
C=Cc1cc(C(=O)NN)ccn1	35 µM (≈ 5.71 µg/mL)	–
CCC(C)NNC(=O)c1ccncc1 (configuration not stated)	2.07 µM (≈ 0.4 µg/mL)	–
O=C(NN=C1CCCCC1)c1ccncc1	0.028 µM (≈ 0.00608 µg/mL)	–
CC(O)(NNC(=O)c1ccncc1)C(=O)O (configuration not stated)	0.266 µM (≈ 0.0599 µg/mL)	–
C/C=N/NC(=O)c1ccncc1	0.245 µM (≈ 0.04 µg/mL)	–
O=C(NNC1CCCCC1)c1ccncc1	22.8 µM (≈ 5 µg/mL)	–
Cc1ccc(C)n1NC(=O)c1ccncc1	46.5 µM (≈ 10 µg/mL)	–
C/C(=N\NC(=O)c1ccncc1)c1cccc(CN2CCCCC2)c1O	4.61 µM (≈ 1.62 µg/mL)	–
O=C(N/N=C/C(O)C(O)C(O)CO)c1ccncc1 (configuration not stated)	0.186 µM (≈ 0.0501 µg/mL)	–
O=C(NN=C1CCC(c2ccccc2)CC1)c1ccncc1 (configuration not stated)	0.27 µM (≈ 0.0792 µg/mL)	IC50 [2]: > 200 µM; logP [3]: 1.97; selectivity ratio [4]: > 733
CC1CCC(NNC(=O)c2ccncc2)CC1 (configuration not stated)	21.4 µM (≈ 5 µg/mL)	–

Compound	MIC [1]	other results
O=C(NNC(=O)C(O)C(O)C(O)CO)c1ccncc1 (configuration not stated)	0.501 µM (≈ 0.143 µg/mL)	–
CCc1cc(C(=O)NN)ccn1	21.1 µM (≈ 3.49 µg/mL)	–
O=C(N/N=C/c1cccc(CO)c1)c1ccncc1	0.47 µM (≈ 0.12 µg/mL)	IC50 [2]: > 200 µM; logP [3]: 0.902; selectivity ratio [4]: > 425
Cc1cnccc1C(=O)NN	1320 µM (≈ 200 µg/mL)	–
Cc1cc(C(=O)NN)ccn1	5.2 µM (≈ 0.786 µg/mL)	–
C/C(=N\NC(=O)c1ccncc1)c1cccc(CN(c2ccccc2)c2ccccc2)c1O	0.56 µM (≈ 0.244 µg/mL)	–
CC1CCC(=NNC(=O)c2ccncc2)CC1 (configuration not stated)	0.303 µM (≈ 0.0701 µg/mL)	–
CCC(CC)NNC(=O)c1ccncc1	14.5 µM (≈ 3 µg/mL)	–
CC(C)COc1ccc(/C=N/NC(=O)c2ccncc2)cc1	0.673 µM (≈ 0.2 µg/mL)	–
O=C(NNS(=O)(=O)c1ccccc1)c1ccncc1	10.8 µM (≈ 3 µg/mL)	–
CC(C)CNNC(=O)c1ccncc1	0.517 µM (≈ 0.0999 µg/mL)	–
C/C(=N\NC(=O)c1ccncc1)c1cccc(CN(Cc2ccccc2)Cc2ccccc2)c1O	1.3 µM (≈ 0.604 µg/mL)	–
C/C(=N/NC(=O)c1ccncc1)c1cccc(CN2CCNCC2)c1O	8.61 µM (≈ 3.04 µg/mL)	–
O=C(N/N=C/c1ccc(CO)cc1)c1ccncc1	0.27 µM (≈ 0.0689 µg/mL)	IC50 [2]: > 200 µM; logP [3]: 0.731; selectivity ratio [4]: > 729
CC(C)/C=N\NC(=O)c1ccncc1	0.523 µM (≈ 0.1 µg/mL)	–
CCCCCC(C)C(=O)NNC(=O)c1ccncc1 (configuration not stated)	3.04 µM (≈ 0.801 µg/mL)	logP [3]: 2.09
O=Cc1cccc(/C=N/NC(=O)c2ccncc2)c1	0.28 µM (≈ 0.0709 µg/mL)	IC50 [2]: > 200 µM; logP [3]: 1.33; selectivity ratio [4]: > 724
CC(=O)NNC(=O)c1ccncc1	44.6 µM (≈ 8 µg/mL)	–
Cc1ccccc1OC/C(N)=N/NC(=O)c1ccncc1	44 µM (≈ 12.5 µg/mL)	–
O=CNNC(=O)c1ccncc1	18.2 µM (≈ 3 µg/mL)	–
COc1cc(C(=O)NN)ccn1	153 µM (≈ 25.6 µg/mL)	–
N/C(COc1ccc([N+](=O)[O-])cc1)=N/NC(=O)c1ccncc1	19.8 µM (≈ 6.25 µg/mL)	–
CCC(CC)=NNC(=O)c1ccncc1	0.097 µM (≈ 0.0199 µg/mL)	–
CC(=O)NCc1cc(C(=O)NN)ccn1	243 µM (≈ 50.6 µg/mL)	–

Compound	MIC [1]	other results
O=C(NNS(=O)(=O)c1ccc([N+](=O)[O-])cc1)c1ccncc1	186 µM (≈ 60 µg/mL)	–
NNC(=O)c1ccncc1 [ISONIAZID]	0.146 µM (≈ 0.02 µg/mL)	IC50 [2]: > 200 µM; logP [3]: -0.851; selectivity ratio [4]: > 686
NNC(=O)c1ccnc(Br)c1	69.4 µM (≈ 15 µg/mL)	–
C/C(=N\NC(=O)c1ccncc1)c1cccc(CN2CCN(c3ccccn3)CC2)c1O	0.88 µM (≈ 0.379 µg/mL)	–
CC1CCCC(NNC(=O)c2ccncc2)C1 (configuration not stated)	17.1 µM (≈ 4 µg/mL)	–
Cc1cccc(OC/C(N)=N/NC(=O)c2ccncc2)c1	11 µM (≈ 3.12 µg/mL)	–
CC(C)NNC(=O)c1ccncc1 [IPRONIAZID]	2.23 µM (≈ 0.4 µg/mL)	–
CCCCCCCCCC/C=N/NC(=O)c1ccncc1	1.04 µM (≈ 0.3 µg/mL)	–
CCCCCC/C=N/NC(=O)c1ccncc1	0.129 µM (≈ 0.0301 µg/mL)	–
CCCCC/C(C)=N/NC(=O)c1ccncc1	0.129 µM (≈ 0.0301 µg/mL)	–
O=C(NNC(=O)c1ccncc1)c1ccncc1	33 µM (≈ 8 µg/mL)	–
C/C(=N/NC(=O)c1ccncc1)c1cccc(CN2CCN(Cc3ccccn3)CC2)c1O	0.87 µM (≈ 0.387 µg/mL)	–
N/C(COc1ccc(Cl)cc1)=N\NC(=O)c1ccncc1	10.2 µM (≈ 3.12 µg/mL)	–
NNC(=O)c1ccnc(I)c1	254 µM (≈ 66.8 µg/mL)	–
CCCCCCCCCCCCNNC(=O)c1ccncc1	0.164 µM (≈ 0.0501 µg/mL)	–
Nc1ccc(S(=O)(=O)NNC(=O)c2ccncc2)cc1	2050 µM (≈ 600 µg/mL)	–
CNC1C(OC2C(OC3C(O)C(O)C(NC(=N)N)C(O)C3NC(=N)N)OC(C)C2(O)/C=N\NC(=O)c2ccncc2)OC(CO)C(O)C1O (configuration not stated)	0.214 µM (≈ 0.15 µg/mL)	–
CC(=O)Nc1ccc(/C=N\NC(=O)c2ccncc2)cc1	0.283 µM (≈ 0.0799 µg/mL)	–
O=Cc1ccc(/C=N/NC(=O)c2ccncc2)cc1	0.24 µM (≈ 0.0608 µg/mL)	IC50 [2]: > 200 µM; logP [3]: 1.32; selectivity ratio [4]: > 844
Cc1ccc(OC/C(N)=N/NC(=O)c2ccncc2)cc1	22 µM (≈ 6.25 µg/mL)	–
CC(=O)Nc1cc(C(=O)NN)ccn1	2150 µM (≈ 418 µg/mL)	–
NNC(=O)c1ccnc(-c2ccccc2)c1	50 µM (≈ 10.7 µg/mL)	–
NNC(=O)c1ccnc(N)c1	14.5 µM (≈ 2.21 µg/mL)	–
N/C(COc1cccc(Cl)c1)=N\NC(=O)c1ccncc1	10.2 µM (≈ 3.12 µg/mL)	–

Compound	MIC [1]	other results
O=C(NN=C1CCCC1)c1ccncc1	0.2 µM (≈ 0.0406 µg/mL)	IC50 [2]: > 190 µM; logP [3]: 0.22; selectivity ratio [4]: > 965
C/C(=N\NC(=O)c1ccncc1)c1cccc(CN(C)C)c1O	2.29 µM (≈ 0.715 µg/mL)	–
NNC(=O)c1ccnc(Cl)c1	392 µM (≈ 67.3 µg/mL)	–
O=C(NNCc1ccco1)c1ccncc1	69.1 µM (≈ 15 µg/mL)	–
CCCCCCCCCC(=O)NNC(=O)c1ccncc1	0.38 µM (≈ 0.111 µg/mL)	IC50 [2]: > 75 µM; logP [3]: 3.46; selectivity ratio [4]: > 530
C/C(=N/NC(=O)c1ccncc1)c1cccc(CN2CCN(Cc3ccc(F)cn3)CC2)c1O	2.04 µM (≈ 0.944 µg/mL)	–
C/C(=N\NC(=O)c1ccncc1)c1cccc(CN2CCCC2)c1O	2.2 µM (≈ 0.745 µg/mL)	–
O=C(N/N=C/c1ccc(Oc2ccccc2)cc1)c1ccncc1	0.95 µM (≈ 0.301 µg/mL)	logP [3]: 3.7
NNC(=O)c1ccnc(Cc2ccccc2)c1	38.5 µM (≈ 8.75 µg/mL)	–
O=C(NNC1CCC(c2ccccc2)CC1)c1ccncc1 (configuration not stated)	0.44 µM (≈ 0.13 µg/mL)	IC50 [2]: > 200 µM; logP [3]: 2.83; selectivity ratio [4]: > 454
C/C=C/CCCCCCC/C=N/NC(=O)c1ccncc1	0.522 µM (≈ 0.15 µg/mL)	–
NNC(=O)c1ccnc(F)c1	2.58 µM (≈ 0.4 µg/mL)	–
CCN(CC)c1cc(C(=O)NN)ccn1	717 µM (≈ 149 µg/mL)	–
O=C(NNC(O)C(Cl)(Cl)Cl)c1ccncc1 (configuration not stated)	0.141 µM (≈ 0.0401 µg/mL)	–
C/C(=N\NC(=O)c1ccncc1)c1cccc(CN2CCOCC2)c1O	3.57 µM (≈ 1.27 µg/mL)	–
CC(C)(C#N)NNC(=O)c1ccncc1	0.294 µM (≈ 0.06 µg/mL)	–
O=C(N/N=C(\CO)C(O)C(O)C(O)CO)c1ccncc1 (configuration not stated)	0.2 µM (≈ 0.0599 µg/mL)	–
NNC(=O)c1ccncc1N	9.86 µM (≈ 1.5 µg/mL)	–
CCN(CC)CN(C)c1ccc(/C=N/NC(=O)c2ccncc2)cc1	0.236 µM (≈ 0.0801 µg/mL)	–
CCOc1cc(C(=O)NN)ccn1	450 µM (≈ 81.5 µg/mL)	–
NNC(=O)c1ccnc(NN)c1	0.42 µM (≈ 0.0702 µg/mL)	IC50 [2]: > 200 µM; logP [3]: -0.541; selectivity ratio [4]: > 478
COC(=O)c1ccc(/C=N/NC(=O)c2ccncc2)cc1	1.06 µM (≈ 0.3 µg/mL)	logP [3]: 1.32
